ChEMBL document CHEMBL4834433, “Calcitonin gene-related peptide (CGRP) receptor antagonists: Heterocyclic modification of a novel azepinone lead” (Bioorg Med Chem Lett, 2021)
Converted amounts (≈) assume the structure as drawn.

Columns and labels:
[1] = target: T1, Calcitonin gene-related peptide type 1 receptor (Homo sapiens, UniProt O60894+Q16602); experiment: Displacement of [125I]CGRP from human CGRP receptor in human SK-N-MC cells measured after 2 hrs by scintillation counting analysis; format: cell-based
T1 sequence (Q16602 whole entry, one chain of several): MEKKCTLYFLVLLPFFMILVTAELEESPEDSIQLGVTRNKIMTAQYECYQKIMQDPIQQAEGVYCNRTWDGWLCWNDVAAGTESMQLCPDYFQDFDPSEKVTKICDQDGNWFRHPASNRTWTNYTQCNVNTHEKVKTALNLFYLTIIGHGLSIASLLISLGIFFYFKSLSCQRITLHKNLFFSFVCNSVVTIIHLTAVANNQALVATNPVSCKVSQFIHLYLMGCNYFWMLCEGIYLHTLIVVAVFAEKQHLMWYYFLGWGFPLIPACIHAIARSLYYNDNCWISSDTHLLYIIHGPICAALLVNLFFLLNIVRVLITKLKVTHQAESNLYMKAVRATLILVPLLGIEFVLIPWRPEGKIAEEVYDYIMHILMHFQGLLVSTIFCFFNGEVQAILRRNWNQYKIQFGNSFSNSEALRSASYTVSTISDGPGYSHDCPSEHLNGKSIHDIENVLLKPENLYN

[2] = Microsomal stability in human liver microsomes assessed as parent compound remaining at […] measured after 10 mins; format: ADME; conditions: read-out: Stabilty
[3] = Microsomal stability in rat microsomes assessed as parent compound remaining at […] measured after 10 mins; format: ADME, Microsome; conditions: read-out: Stabilty
[4] = Microsomal stability in monkey microsomes assessed as parent compound remaining at […] measured after 10 mins; format: ADME, Macaca mulatta, Liver, Microsome; conditions: rhesus monkey, read-out: Stabilty
[5] = Cmax in rat at 10 mg/kg, po; format: ADME, organism-based; set-up: route oral, dose 10 mg/kg; conditions: in vivo
Outline: (§1)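 Rats received a single 10 mg/kg oral dose in 80% PEG400/10% DMAC/10% Tween 80.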

[6] = target: T1, Calcitonin gene-related peptide type 1 receptor; experiment: Antagonist activity against human CGRP receptor in human SK-N-MC cells assessed as inhibition of CGRP-stimulated cAMP production; format: functional, cell-based
Callithrix jacchus [7] = experiment: Antimigraine activity in human CGRPalpha-induced migraine marmoset model assessed as reduction in facial blood flow at 7 mg/kg, sc administered 30 mins after CGRPalpha stimulation measured after 15 to 105 mins by laser doppler method relative to control; format: functional; set-up: scale not given: the % may be the effect or the level left; conditions: time 15-105 min
Outline: (§2)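 Marmosets were anesthetized. Facial blood flow was raised by iv hαCGRP (10 µg/kg) given at −30, +15, +60 and +105 min relative to sc antagonist dosing at 0 min. Blood flow was read by laser Doppler flowmetry. Inhibition of the CGRP-induced increase was expressed against the predose vehicle control response at −30 min.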

[8] = Cmax in Cynomolgus monkey at 10 mg/kg, po; format: ADME, organism-based, Macaca fascicularis; set-up: route oral, dose 10 mg/kg; conditions: in vivo
[9] = Permeability of compound at pH 5.5 by PAMPA assay; format: ADME; conditions: read-out: permeability
[10] = Permeability of compound at pH 7.4 by PAMPA assay; format: ADME; conditions: read-out: permeability
[11] = Permeability form apical to basolateral side in human Caco2 cells; format: ADME, cell-based; conditions: Caco-2, read-out: permeability
[12] = Permeability form basolateral to apical side in human Caco2 cells; format: ADME, cell-based; conditions: Caco-2, read-out: permeability
[13] = Solubility in phosphate buffer at pH 7 using amorphous form of sample; format: physicochemical
Outline: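 Solubility of the amorphous solid was measured in 50 mM phosphate buffer, pH 7.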

Cytochrome P450 3A4 = Cytochrome P450 3A4 (Homo sapiens, UniProt P08684); experiment: Time dependent inhibition of CYP3A4 (unknown origin) measured after 30 mins; format: ADME
Cytochrome P450 3A4, sequence (P08684 whole entry): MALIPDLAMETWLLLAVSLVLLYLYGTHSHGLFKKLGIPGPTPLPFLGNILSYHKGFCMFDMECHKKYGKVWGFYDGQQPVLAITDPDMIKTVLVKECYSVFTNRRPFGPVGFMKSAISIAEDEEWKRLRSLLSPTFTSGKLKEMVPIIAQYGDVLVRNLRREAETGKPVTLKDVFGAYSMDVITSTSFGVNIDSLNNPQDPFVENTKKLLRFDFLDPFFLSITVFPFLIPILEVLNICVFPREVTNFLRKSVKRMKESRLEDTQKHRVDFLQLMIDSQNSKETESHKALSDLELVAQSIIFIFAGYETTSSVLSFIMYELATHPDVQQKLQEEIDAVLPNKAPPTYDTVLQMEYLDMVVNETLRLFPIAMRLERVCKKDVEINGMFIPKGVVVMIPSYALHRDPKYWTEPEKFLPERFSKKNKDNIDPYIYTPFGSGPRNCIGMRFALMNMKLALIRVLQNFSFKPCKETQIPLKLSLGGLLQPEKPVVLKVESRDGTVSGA

Callithrix jacchus [14] = experiment: Antimigraine activity in human CGRPalpha-induced migraine marmoset model assessed as reduction in facial blood flow at 7 mg/kg, sc administered 30 mins after CGRPalpha stimulation measured after 15 mins by laser doppler method relative to control; format: functional; set-up: scale not given: the % may be the effect or the level left; conditions: 0.25 h; outline: as §2
Callithrix jacchus [15] = experiment: Antimigraine activity in human CGRPalpha-induced migraine marmoset model assessed as reduction in facial blood flow at 7 mg/kg, sc administered 30 mins after CGRPalpha stimulation measured after 60 mins by laser doppler method relative to control; format: functional; set-up: scale not given: the % may be the effect or the level left; conditions: 1 h; outline: as §2
Callithrix jacchus [16] = experiment: Antimigraine activity in human CGRPalpha-induced migraine marmoset model assessed as reduction in facial blood flow at 7 mg/kg, sc administered 30 mins after CGRPalpha stimulation measured after 105 mins by laser doppler method relative to control; format: functional; set-up: scale not given: the % may be the effect or the level left; conditions: 1.75 h; outline: as §2
[17] = Total plasma concentration in human CGRPalpha-induced migraine marmoset model at 7 mg/kg, sc measured after 15 to 105 mins; format: ADME, organism-based, Callithrix jacchus; conditions: in vivo, time 15-105 min
Outline: (§3)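 In anesthetized marmosets given the antagonist sc at 0 min and iv hαCGRP (10 µg/kg) at −30, +15, +60 and +105 min, total plasma levels were taken at the 15, 60 and 105 min postdose test times.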

[18] = Fraction unbound in plasma of human CGRPalpha-induced migraine marmoset model at 7 mg/kg, sc measured after 15 to 105 mins; format: ADME, organism-based, Callithrix jacchus; conditions: time 15-105 min
Callithrix jacchus [19] = experiment: Antimigraine activity in human CGRPalpha-induced migraine marmoset model assessed as reduction in facial blood flow at 3 mg/kg, sc administered 30 mins after CGRPalpha stimulation measured after 15 to 105 mins by laser doppler method relative to control; format: functional; set-up: scale not given: the % may be the effect or the level left; conditions: time 15-105 min; outline: as §2
[20] = Oral bioavailability in rat at 10 mg/kg; format: ADME, organism-based; conditions: in vivo; outline: as §1
[21] = Total plasma concentration in human CGRPalpha-induced migraine marmoset model at 3 mg/kg, sc measured after 15 to 105 mins; format: ADME, organism-based, Callithrix jacchus; conditions: in vivo, time 15-105 min; outline: as §3

SMILES | Ki [1] | remaining at 10 min [2] | remaining at 10 min [3] | remaining at 10 min [4] | Cmax [5] | also measured
NC(=O)c1c[nH]c2c(Cl)cc3c(c12)CN(CC(F)(F)F)C(=O)[C@H](CC(=O)N1CCC(n2c(=O)[nH]c4ncccc42)CC1)C3 | 0.4 nM | 80% | 80% | 70% | – | –
O=C(C[C@@H]1Cc2cc(Cl)c3[nH]ccc3c2CN(CC(F)(F)F)C1=O)N1CCC(N2CCc3ccccc3NC2=O)CC1 | 0.85 nM | 0.9% | 0.8% | 1.6% | – | –
N#Cc1c[nH]c2c(Cl)cc3c(c12)CN(CC(F)(F)F)C(=O)[C@H](CC(=O)N1CCC(n2c(=O)[nH]c4ncccc42)CC1)C3 | 0.06 nM | 40% | 40% | 7% | – | –
O=C(C[C@@H]1Cc2cc(Cl)c3[nH]ncc3c2CN(CC(F)(F)F)C1=O)N1CCC(N2CCc3ccccc3NC2=O)CC1 | 0.046 nM | – | – | – | – | IC50 (Cytochrome P450 3A4): 100 nM
Cn1c(=O)[nH]c2c(Cl)cc3c(c21)CN(CC(F)(F)F)C(=O)[C@H](CC(=O)N1CCC(N2CCc4ncccc4NC2=O)CC1)C3 | 0.043 nM | 73% | 56% | 100% | 11 nM | –
O=C(C[C@@H]1Cc2cc(Cl)c3[nH]cnc3c2CN(CC(F)(F)F)C1=O)N1CCC(N2CCc3ccccc3NC2=O)CC1 | 0.17 nM | 26% | 7% | 24% | – | –
O=C(C[C@@H]1Cc2cc(Cl)c3c(c2CN(CC(F)(F)F)C1=O)C(F)(F)C(=O)N3)N1CCC(N2CCc3ccccc3NC2=O)CC1 | 0.069 nM | 22% | 35% | 8.1% | 480 nM | –
O=C(C[C@@H]1Cc2cc(Cl)c3[nH]c(=O)n(CC(F)(F)F)c3c2CN(CC(F)(F)F)C1=O)N1CCC(N2CCc3ccccc3NC2=O)CC1 | 0.02 nM | 58% | 54% | 87% | 270 nM | IC50 [6]: 0.12 nM; IC50 (Cytochrome P450 3A4): 8400 nM; Activity (Callithrix jacchus [14]): 26%; Activity (Callithrix jacchus [15]): 65%; Activity (Callithrix jacchus [16]): 84%; concentration [17]: 80 nM; fraction unbound [18]: 0.009; Cmax [8]: 87 nM; Papp [9]: 51.3 ×10⁻⁶ cm/s; Papp A→B [11]: < 1.5 ×10⁻⁶ cm/s; Papp B→A [12]: 2.4 ×10⁻⁶ cm/s; solubility [13]: < 1 µg/mL

More lines, main results first:

Ki [1] | remaining at 10 min [2] | remaining at 10 min [3] | remaining at 10 min [4] | Cmax [5] | SMILES | also measured
0.014 nM | 44% | 22% | 59% | 230 nM | CCn1c(=O)[nH]c2c(Cl)cc3c(c21)CN(CC(F)(F)F)C(=O)[C@H](CC(=O)N1CCC(N2CCc4ccccc4NC2=O)CC1)C3 | IC50 [6]: 0.09 nM; Activity (Callithrix jacchus [7]): 67%; Cmax [8]: 230 nM
0.12 nM | 49% | 64% | 63% | 36 nM | O=C(C[C@@H]1Cc2cc(Cl)c3[nH]c(=O)oc3c2CN(CC(F)(F)F)C1=O)N1CCC(n2c(=O)[nH]c3ncccc32)CC1 | –
0.026 nM | 90% | 90% | 41% | 3 nM | O=C(C[C@@H]1Cc2cc(Cl)c3[nH]c(=O)n(CC(F)(F)F)c3c2CN(CC(F)(F)F)C1=O)N1CCC(n2c(=O)[nH]c3ncccc32)CC1 | Papp [9]: 2.8 ×10⁻⁶ cm/s; Papp [10]: 2.3 ×10⁻⁶ cm/s; Papp A→B [11]: < 1.5 ×10⁻⁶ cm/s; Papp B→A [12]: 16.5 ×10⁻⁶ cm/s; solubility [13]: < 1 µg/mL
0.13 nM | 91% | 82% | 28% | 4 nM | O=C(C[C@@H]1Cc2cc(Cl)c3c(c2CN(CC(F)(F)F)C1=O)C(F)(F)C(=O)N3)N1CCC(n2c(=O)[nH]c3ncccc32)CC1 | IC50 (Cytochrome P450 3A4): > 40000 nM; Activity (Callithrix jacchus [14]): 47%; Activity (Callithrix jacchus [15]): 48%; Activity (Callithrix jacchus [16]): 56%; concentration [17]: 140 nM; fraction unbound [18]: 0.054; Papp [9]: 9.9 ×10⁻⁶ cm/s; Papp [10]: 8.7 ×10⁻⁶ cm/s; Papp A→B [11]: < 1.5 ×10⁻⁶ cm/s; Papp B→A [12]: 25.7 ×10⁻⁶ cm/s; solubility [13]: 15 µg/mL (≈ 23.9 µM)
0.015 nM | 36% | 35% | 75% | 96 nM | Cn1c(=O)[nH]c2c(Cl)cc3c(c21)CN(CC(F)(F)F)C(=O)[C@H](CC(=O)N1CCC(N2CCc4ccccc4NC2=O)CC1)C3 | IC50 [6]: 0.06 nM; IC50 (Cytochrome P450 3A4): 8100 nM; Activity (Callithrix jacchus [14]): 57%; Activity (Callithrix jacchus [15]): 87%; Activity (Callithrix jacchus [16]): 85%; Activity (Callithrix jacchus [19]): 79%; concentration [17]: 170 nM; bioavailability [20]: 1%; concentration [21]: 40 nM; fraction unbound [18]: 0.023; Cmax [8]: 35 nM; Papp [10]: 19.2 ×10⁻⁶ cm/s; Papp A→B [11]: < 1.5 ×10⁻⁶ cm/s; Papp B→A [12]: 19.6 ×10⁻⁶ cm/s; solubility [13]: < 1 µg/mL
0.44 nM | 62% | 90% | 64% | – | O=C(C[C@@H]1Cc2cc(Cl)c3[nH]nnc3c2CN(CC(F)(F)F)C1=O)N1CCC(n2c(=O)[nH]c3ncccc32)CC1 | –
0.019 nM | 60% | 41% | 71% | 3 nM | O=C(C[C@@H]1Cc2cc(Cl)c3[nH]c(=O)[nH]c3c2CN(CC(F)(F)F)C1=O)N1CCC(N2CCc3ccccc3NC2=O)CC1 | –
0.06 nM | 38% | 11% | 26% | – | N#Cc1c[nH]c2c(Cl)cc3c(c12)CN(CC(F)(F)F)C(=O)[C@H](CC(=O)N1CCC(N2CCc4ccccc4NC2=O)CC1)C3 | –
